# Measurements from ChEMBL document CHEMBL1130025, “Dihydro(alkylthio)(naphthylmethyl)oxopyrimidines: novel non-nucleoside reverse transcriptase inhibitors of the S-DABO series” (J Med Chem, 1997).
# Key:
# MT4 [1] = assay: Dose required to achieve 50% protection of MT-4 cells from the HIV-1 induced cytopathogenicity in HIV-1 infected MT-4 cells; details: Homo sapiens
# MT4 [2] = assay: Dose required to reduce the viability of mock-infected cells by 50%; type: functional; details: Homo sapiens
# Outline: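 Mock-infected MT-4 cells (1×10^4 per well) were exposed to compound dilutions in parallel with the antiviral assay. After 4 days at 37 °C, viability was measured by MTT. CC50 is the dose reducing viable cell number by 50%.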
# [3] = target: Human immunodeficiency virus type 1 reverse transcriptase (Human immunodeficiency virus 1, UniProt Q72547); assay: Compound concentration required to inhibit the HIV-1 recombinant Reverse transcriptase (rRT) activity by 50%.
# [4] = tested on: Human immunodeficiency virus type 1; assay: Selectivity index is the ratio of CC50 to EC50; details: Human immunodeficiency virus 1
# H9 = assay: Ability to inhibit HIV-1 multiplication in chronically infected H9/IIIB cells; type: functional, cell-based; details: Homo sapiens
# Outline: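 Value taken as compound dose lowering infectious HIV-1 titer by 1 log in chronically infected H9/IIIB cells. Titer was read in C8166 cells by limiting dilution (1:2, 4 replica wells per dilution), with light-microscope scoring of cytopathicity after 4 days, expressed as CCID50/mL. Data are means of three separate experiments.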
# C8166 = assay: Ability to inhibit HIV-2 multiplication in acutely infected C8166 cells; type: functional, cell-based; details: Homo sapiens
# Outline: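 C8166 cells (1×10^4 per well) in RPMI 1640 with 10% FCS were infected with 1000 CCID50 of HIV-2 ROD, alongside serial compound dilutions from DMSO stock. After 5 days at 37 °C, viable cells were counted by MTT. EC50 is the dose giving 50% protection from virus-induced cytopathicity. Data are means of three experiments.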
# MT4 [5] = assay: (§1) Inhibitory activity against resistant HIV-1 strain NevR was determined.; type: functional, cell-based; details: Homo sapiens
# MT4 [6] = assay: (§2) Inhibitory activity against resistant HIV-1 strain MC639r was determined.; type: functional, cell-based; details: Homo sapiens
# MT4 [7] = assay: as §2; type: functional, Homo sapiens
# MT4 [8] = assay: as §1; type: functional, Homo sapiens
# MT4 [9] = assay: Inhibitory activity against resistant HIV-1 strain Nevr was determined; type: functional, cell-based; details: Homo sapiens
SMILES,EC50 (MT4 [1]),CC50 (MT4 [2]),Ratio [4],other results
CCC(C)Sc1nc(O)c(C)c(-c2ccccc2)n1 (stereo not drawn),> 126 µM,126 µM,–,–
Cc1c(O)nc(S)nc1CCc1ccccc1,> 300 µM,> 300 µM,–,–
Cc1cccc(Cc2nc(SC3CCCCC3)nc(N/N=C(/N)S)c2C)c1,> 24 µM,24 µM,–,–
CCC(C)Sc1nc(Cc2ccc3ccccc3c2)c(C)c(=O)[nH]1 (stereo not drawn),–,–,–,IC50 [3]: 29.7 µM
Cc1c(O)nc(SC2CCCCC2)nc1Cc1ccc2ccccc2c1,125 µM,> 300 µM,> 2.4,–
Cc1c(O)nc(SC2CCCC2)nc1-c1ccccc1,> 175 µM,175 µM,–,–
Oc1cc(Cc2cccc3ccccc23)nc(S)n1,> 300 µM,> 300 µM,–,–
Cc1c(O)nc(SC2CCCC2)nc1COc1ccccc1,24 µM,> 300 µM,> 13,–
Oc1cc(-c2ccccc2)nc(SC2CCCCC2)n1,> 300 µM,> 300 µM,–,–
CCC(C)Sc1nc(O)c(C)c(Cc2cccc(C)c2)n1 (stereo not drawn),–,100 µM,100,–
Cc1cccc(Cc2nc(SC3CCCCC3)ncc2C)c1,> 128 µM,128 µM,–,–
Cc1c(Cc2cccc3ccccc23)nc(SC2CCCC2)[nH]c1=O,–,–,–,IC50 [3]: 45 µM
Cc1cccc(Cc2nc(SC3CCCCC3)n(C)c(=O)c2C)c1,> 44 µM,44 µM,–,–
CCC(C)Sc1nc(O)c(C)c(Cc2ccc3ccccc3c2)n1 (stereo not drawn),1.7 µM,80 µM,47,EC50 (H9): > 100 µM; EC50 (C8166): > 100 µM; EC50 (MT4 [5]): > 100 µM; EC50 (MT4 [6]): 17.8 µM
CCC(C)Sc1nc(O)cc(COc2ccccc2)n1 (stereo not drawn),52 µM,> 300 µM,> 6,–
CCC(C)Sc1nc(O)c(C)c(CSc2ccccc2)n1 (stereo not drawn),23 µM,75 µM,3.3,–
Cc1cn([C@H]2C[C@H](N=[N+]=[N-])[C@@H](CO)O2)c(=O)[nH]c1=O [ZIDOVUDINE],–,> 80 µM,–,EC50 (H9): > 20 µM; EC50 (C8166): 0.015 µM; EIC50 (MT4 [7]): 0.003 µM; EIC50 (MT4 [8]): 0.013 µM
Cc1c(O)nc(S)nc1COc1ccccc1,> 300 µM,> 300 µM,–,–
Cc1nc(SC2CCCC2)nc(O)c1Cc1ccccc1,> 300 µM,> 300 µM,–,–
Oc1cc(Cc2cccc3ccccc23)nc(SC2CCCCC2)n1,3.1 µM,> 300 µM,> 96,–
Oc1cc(Cc2ccc3ccccc3c2)nc(SC2CCCCC2)n1,1.7 µM,> 300 µM,> 128,IC50 [3]: 33.1 µM; EC50 (H9): > 100 µM; EC50 (C8166): > 100 µM; EC50 (MT4 [5]): > 100 µM; EC50 (MT4 [6]): 20 µM
Cc1c(O)nc(SC2CCCCC2)nc1CSc1ccccc1,150 µM,> 300 µM,> 2,–
Cc1cccc(Cc2nc(SC3CCCCC3)nc(N)c2C)c1,> 200 µM,> 200 µM,–,–
Cc1c(O)nc(S)nc1Cc1cccc2ccccc12,> 145 µM,145 µM,–,–
Cc1nc(SC2CCCCC2)nc(O)c1Cc1ccccc1,> 300 µM,> 300 µM,–,–

SMILES,EC50 (MT4 [1]),CC50 (MT4 [2]),Ratio [4],other results
CCC(C)Sc1nc(COc2ccccc2)c(C)c(=O)[nH]1 (stereo not drawn),–,–,–,IC50 [3]: > 100 µM
Oc1cc(Cc2cccc3ccccc23)nc(SC2CCCC2)n1,2 µM,> 300 µM,> 150,EC50 (H9): > 100 µM; EC50 (C8166): > 100 µM; EC50 (MT4 [9]): > 100 µM; EC50 (MT4 [5]): > 100 µM
CCC(C)Sc1nc(O)cc(Cc2cccc3ccccc23)n1 (stereo not drawn),0.33 µM,> 300 µM,> 909,IC50 [3]: 8.1 µM; EC50 (H9): > 100 µM; EC50 (C8166): > 100 µM; EC50 (MT4 [5]): > 100 µM; EC50 (MT4 [6]): 2.1 µM
CCC(C)Sc1nc(Cc2cccc3ccccc23)c(C)c(=O)[nH]1 (stereo not drawn),–,–,–,IC50 [3]: 22.5 µM
Cc1c(O)nc(SC2CCCC2)nc1Cc1ccc2ccccc2c1,15 µM,> 300 µM,> 20,–
Cc1c(O)nc(S)nc1CSc1ccccc1,> 300 µM,> 300 µM,–,–
Cc1cccc(Cc2nc(SC3CCCCC3)nc(Cl)c2C)c1,> 133 µM,133 µM,–,–
CCC(C)Sc1nc(O)cc(CCc2ccccc2)n1 (stereo not drawn),125 µM,180 µM,1.4,–
Cc1c(O)nc(SC2CCCCC2)nc1Cc1cccc2ccccc12,63 µM,> 300 µM,> 4.7,–
CCC(CC)Sc1nc(O)cc(Cc2cccc3ccccc23)n1,4 µM,200 µM,50,–
Cc1c(O)nc(SC2CCCCC2)nc1-c1ccccc1,> 300 µM,> 300 µM,–,–
Cc1cccc(Cc2nc(SC3CCCCC3)nc(O)c2C)c1,–,> 300 µM,> 500,IC50 [3]: 0.9 µM; EC50 (H9): > 100 µM; EC50 (C8166): > 100 µM; EC50 (MT4 [5]): > 100 µM; EC50 (MT4 [6]): > 100 µM
Cc1c(O)nc(SC2CCCC2)nc1Cc1cccc2ccccc12,6 µM,> 300 µM,> 50,EC50 (H9): > 100 µM; EC50 (C8166): > 100 µM; EC50 (MT4 [5]): > 100 µM; EC50 (MT4 [6]): 16.2 µM
CCCCCCCCCCCSc1nc(O)cc(Cc2cccc3ccccc23)n1,> 300 µM,> 300 µM,–,–
CCC(C)Sc1nc(O)cc(CSc2ccccc2)n1 (stereo not drawn),53 µM,288 µM,5.4,–
Oc1cc(COc2ccccc2)nc(SC2CCCC2)n1,148 µM,> 300 µM,> 2,–
Oc1cc(CCc2ccccc2)nc(SC2CCCC2)n1,81.5 µM,112 µM,1.4,–
Oc1cc(Cc2cccc3ccccc23)nc(SCc2ccccc2)n1,12.6 µM,> 300 µM,> 24,–
Cc1cccc(Cc2nc(SC3CCCC3)nc(O)c2C)c1,–,> 300 µM,> 500,–
Oc1cc(-c2ccccc2)nc(SC2CCCC2)n1,> 300 µM,> 300 µM,–,–
Cc1cccc(Cc2nc(SC3CCCCC3)nc(S)c2C)c1,14.6 µM,176 µM,12,–
COc1nc(SC2CCCCC2)nc(Cc2cccc(C)c2)c1C,> 300 µM,> 300 µM,–,–
Cc1c(O)nc(SC2CCCC2)nc1CCc1ccccc1,19 µM,> 300 µM,> 16,–
CCCC(C)Sc1nc(O)cc(Cc2cccc3ccccc23)n1 (stereo not drawn),4.6 µM,158 µM,34,–
CCCc1cc(O)nc(SC(C)CC)n1 (stereo not drawn),> 246 µM,246 µM,–,–

SMILES,EC50 (MT4 [1]),CC50 (MT4 [2]),Ratio [4],other results
Oc1cc(Cc2ccc3ccccc3c2)nc(SC2CCCC2)n1,3.7 µM,> 300 µM,> 8.1,–
CCCc1cc(O)nc(SC2CCCCC2)n1,> 210 µM,210 µM,–,–
CCC(C)Sc1nc(O)cc(Cc2ccc3ccccc3c2)n1 (stereo not drawn),2.8 µM,40 µM,14,IC50 [3]: 7.4 µM; EC50 (H9): > 100 µM; EC50 (C8166): > 100 µM; EC50 (MT4 [5]): > 100 µM; EC50 (MT4 [6]): 4.1 µM
Oc1cc(CSc2ccccc2)nc(SC2CCCCC2)n1,32 µM,> 300 µM,> 9.4,–
Cc1c(O)nc(S)nc1Cc1ccc2ccccc2c1,> 91 µM,91 µM,–,–
Oc1cc(CSc2ccccc2)nc(S)n1,> 300 µM,> 300 µM,–,–
Oc1cc(COc2ccccc2)nc(S)n1,> 300 µM,> 300 µM,–,–
Oc1cc(COc2ccccc2)nc(SC2CCCCC2)n1,> 300 µM,> 300 µM,–,–
O=c1cc(Cc2cccc3ccccc23)nc(SC2CCCC2)[nH]1,–,–,–,IC50 [3]: 48.7 µM
Cc1c(O)nc(SC2CCCC2)nc1CSc1ccccc1,150 µM,> 300 µM,> 2,–
CCC(C)Sc1nc(O)c(C)c(Cc2cccc3ccccc23)n1 (stereo not drawn),1 µM,> 300 µM,> 300,EC50 (H9): > 100 µM; EC50 (C8166): > 100 µM; EC50 (MT4 [5]): > 100 µM; EC50 (MT4 [6]): 6 µM
CCC(C)Sc1nc(SC2CCCCC2)nc(Cc2cccc(C)c2)c1C (stereo not drawn),> 300 µM,> 300 µM,–,–
CC(C)Sc1nc(O)cc(Cc2cccc3ccccc23)n1,1 µM,> 300 µM,> 300,–
Cc1c(O)nc(SC2CCCCC2)nc1COc1ccccc1,22 µM,> 300 µM,> 14,–
Cc1c(O)nc(SC2CCCCC2)nc1CCc1ccccc1,27 µM,> 300 µM,> 11,–
Oc1cc(CSc2ccccc2)nc(SC2CCCC2)n1,66 µM,300 µM,4.5,–
Oc1cc(Cc2ccc3ccccc3c2)nc(S)n1,> 300 µM,> 300 µM,–,–
Cc1ccnc2c1NC(=O)c1cccnc1N2C1CC1 [NEVIRAPINE],0.25 µM,> 300 µM,–,EC50 (H9): > 100 µM; EC50 (C8166): > 100 µM; EC50 (MT4 [5]): > 100 µM; EC50 (MT4 [6]): 0.31 µM
CCC(C)Sc1nc(O)c(C)c(CCc2ccccc2)n1 (stereo not drawn),18 µM,105 µM,6,–
Oc1cc(CCc2ccccc2)nc(SC2CCCCC2)n1,68 µM,133 µM,1.9,–
CCC(C)Sc1nc(O)cc(-c2ccccc2)n1 (stereo not drawn),> 300 µM,> 300 µM,–,–
Oc1cc(Cc2cccc3ccccc23)nc(SC2CCCCCC2)n1,3 µM,> 300 µM,> 100,–
CCC(C)Sc1nc(C)c(Cc2ccccc2)c(O)n1 (stereo not drawn),> 300 µM,> 300 µM,–,–
